# Test results reported in ChEMBL document CHEMBL1139341 (J Med Chem, 2009).
# pIC50: −log10 of the molar value. Active and inactive are the calls of the source. No cut-off for these calls is given here. Starred links: 1 amine or outer side, 2 acyl side, 3 side chain; linkers in the order of their positions; H or OH if unused. Positions of bridges follow the written chain, without caps; N, C: chain ends. Non-standard residues stand in square brackets, D forms with d. Residues, ends and D or L forms follow the SMILES beside them. Phe(Nα-(CH2)3CO) = O=C([C@H](Cc1ccccc1)N(CCCC(=O)[*:3])[*:1])[*:2]; N(2-aminoethyl)Phe = O=C([C@H](Cc1ccccc1)N(CCN[*:3])[*:1])[*:2]
# How the values were obtained:
# [1] = target: T1, Somatostatin receptor type 5 (Homo sapiens, UniProt P35346); test: Displacement of [125I]-[Leu8, DTrp22, Tyr25]-somatostatin-28 from human recombinant sst5 receptor expressed in chinese hamster CCL39 cells; format: cell-based
# Outline: (§1)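 Competitive displacement on membrane pellet sections from cells expressing each human sst subtype. The radioligand was [¹²⁵I]-[Leu⁸,D-Trp²²,Tyr²⁵]-somatostatin-28 at 15000 cpm/100 µL. Unlabeled compounds were tested from 0.1 to 1,000 nmol/L, with somatostatin-28 run in parallel over the same range. IC₅₀ was calculated from displacement.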
# [2] = target: Somatostatin receptor type 2 (Homo sapiens, UniProt P30874); test: Displacement of [125I]-[Leu8, DTrp22, Tyr25]-somatostatin-28 from human recombinant sst2 receptor expressed in chinese hamster CCL39 cells; format: cell-based; outline: as §1
# [3] = target: Somatostatin receptor type 1 (Homo sapiens, UniProt P30872); test: Displacement of [125I]-[Leu8, DTrp22, Tyr25]-somatostatin-28 from human recombinant sst1 receptor expressed in chinese hamster CCL39 cells; format: cell-based; outline: as §1
# [4] = target: Somatostatin receptor type 4 (Homo sapiens, UniProt P31391); test: Displacement of [125I]-[Leu8, DTrp22, Tyr25]-somatostatin-28 from human recombinant sst4 receptor expressed in chinese hamster CCL39 cells; format: cell-based; outline: as §1
# [5] = target: Somatostatin receptor type 3 (Homo sapiens, UniProt P32745); test: Displacement of [125I]-[Leu8, DTrp22, Tyr25]-somatostatin-28 from human recombinant sst3 receptor expressed in chinese hamster CCL39 cells; format: cell-based; outline: as §1
# [6] = target: T1, Somatostatin receptor type 5; test: Agonist activity at human recombinant sst5 receptor expressed in chinese hamster CCL39 cells assessed stimulation of [35S]GTP-gamma-S-binding; format: functional, cell-based
# Outline: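 CCL-sst₅ cells grown in DMEM/Ham's F-12 (1:1) with 10% FBS, penicillin/streptomycin and 400 µg/mL G418 at 37 °C, 5% CO₂. Binding was run on 20 µm cryostat sections of membrane pellets. Sections were preincubated 10 min at room temperature in Tris-HCl buffer (pH 8.2) with BSA, bacitracin and MgCl₂. They then went 30 min in the same buffer plus 50 µM GDP.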
# Homo sapiens = organism: Homo sapiens; test: Selectivity for human recombinant sst5 receptor over human recombinant sst4 receptor
# Somatostatin receptor type 2, sequence (P30874 whole entry): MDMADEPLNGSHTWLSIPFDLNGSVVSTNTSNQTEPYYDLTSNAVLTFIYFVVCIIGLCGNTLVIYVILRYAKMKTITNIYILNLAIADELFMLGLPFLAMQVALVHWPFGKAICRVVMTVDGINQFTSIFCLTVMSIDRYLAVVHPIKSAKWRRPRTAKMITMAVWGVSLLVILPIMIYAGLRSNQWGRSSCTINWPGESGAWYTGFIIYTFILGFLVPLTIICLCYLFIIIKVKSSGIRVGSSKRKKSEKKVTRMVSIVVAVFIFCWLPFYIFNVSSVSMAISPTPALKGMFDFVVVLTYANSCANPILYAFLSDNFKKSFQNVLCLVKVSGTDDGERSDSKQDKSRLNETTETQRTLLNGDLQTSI
# Somatostatin receptor type 1, sequence (P30872 whole entry): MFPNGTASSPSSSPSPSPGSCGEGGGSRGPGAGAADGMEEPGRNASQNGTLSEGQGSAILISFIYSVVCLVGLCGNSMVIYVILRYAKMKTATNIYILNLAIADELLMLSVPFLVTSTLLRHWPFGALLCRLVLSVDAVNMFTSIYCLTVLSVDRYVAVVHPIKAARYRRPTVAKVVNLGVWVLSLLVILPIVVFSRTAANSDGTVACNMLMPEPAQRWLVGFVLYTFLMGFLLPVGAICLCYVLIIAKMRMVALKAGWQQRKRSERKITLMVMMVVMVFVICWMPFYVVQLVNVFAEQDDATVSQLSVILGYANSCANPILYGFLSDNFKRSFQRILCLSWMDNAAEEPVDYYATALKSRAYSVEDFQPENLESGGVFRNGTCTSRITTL
# Somatostatin receptor type 3, sequence (P32745 whole entry): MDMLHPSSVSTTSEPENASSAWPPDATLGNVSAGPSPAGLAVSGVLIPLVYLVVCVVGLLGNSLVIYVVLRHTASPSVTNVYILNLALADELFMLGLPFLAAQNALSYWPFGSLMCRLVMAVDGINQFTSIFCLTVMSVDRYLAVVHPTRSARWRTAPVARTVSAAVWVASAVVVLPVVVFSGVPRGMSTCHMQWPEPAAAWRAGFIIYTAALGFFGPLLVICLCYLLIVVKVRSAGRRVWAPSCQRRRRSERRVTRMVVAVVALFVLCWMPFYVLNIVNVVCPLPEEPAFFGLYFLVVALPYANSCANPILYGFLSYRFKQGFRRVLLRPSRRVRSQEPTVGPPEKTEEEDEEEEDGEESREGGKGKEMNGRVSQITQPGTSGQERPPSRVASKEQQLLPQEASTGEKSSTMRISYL
# Somatostatin receptor type 4, sequence (P31391 whole entry): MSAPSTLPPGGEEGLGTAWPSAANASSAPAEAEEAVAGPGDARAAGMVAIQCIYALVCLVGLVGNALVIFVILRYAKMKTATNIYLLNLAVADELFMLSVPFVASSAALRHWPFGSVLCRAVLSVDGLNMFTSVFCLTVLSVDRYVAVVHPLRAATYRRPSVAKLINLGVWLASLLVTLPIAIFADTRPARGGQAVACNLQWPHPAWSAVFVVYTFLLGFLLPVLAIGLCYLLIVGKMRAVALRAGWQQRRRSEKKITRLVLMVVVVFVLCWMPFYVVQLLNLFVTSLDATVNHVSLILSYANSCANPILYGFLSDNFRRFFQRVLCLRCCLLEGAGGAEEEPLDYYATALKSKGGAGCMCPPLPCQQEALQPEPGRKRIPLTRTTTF
# T1 sequence (P35346 whole entry): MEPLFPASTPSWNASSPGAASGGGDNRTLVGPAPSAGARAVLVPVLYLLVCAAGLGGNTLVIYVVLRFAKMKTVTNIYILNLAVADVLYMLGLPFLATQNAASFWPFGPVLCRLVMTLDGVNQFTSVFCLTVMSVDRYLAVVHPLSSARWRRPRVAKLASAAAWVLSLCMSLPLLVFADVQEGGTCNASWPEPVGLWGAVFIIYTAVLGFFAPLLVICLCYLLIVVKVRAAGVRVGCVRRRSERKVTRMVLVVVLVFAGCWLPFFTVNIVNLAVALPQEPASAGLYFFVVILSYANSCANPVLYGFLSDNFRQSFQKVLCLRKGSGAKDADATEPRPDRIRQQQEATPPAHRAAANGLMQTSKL
SMILES,pIC50 [1],pIC50 [2],pIC50 [3],pIC50 [4],pIC50 [5],Activity [6],fold change (FC) (Homo sapiens)
C[C@H](NC(=O)[C@H](CCCCN)N1Cc2[nH]c3ccccc3c2C[C@@H](NC(=O)Cc2ccccc2)C1=O)c1ccccc1,8.49,6.34,6.74,9.00,6.52,,
C[C@@H](O)[C@@H](CO)NC(=O)[C@@H]1C/C=C/C[C@H](NC(=O)[C@H](N)Cc2ccccc2)C(=O)N[C@@H](Cc2ccccc2)C(=O)N[C@H](Cc2c[nH]c3ccccc23)C(=O)N[C@@H](CCCCN)C(=O)N[C@@H](Cc2ccc(OCc3ccccc3)cc2)C(=O)N1,7.92,,,,,,24
NCCCC[C@@H](C(=O)NCc1ccccc1)N1Cc2[nH]c3ccccc3c2C[C@@H](NC(=O)c2ccc(Cl)cc2)C1=O,8.43,7.66,7.42,8.64,6.79,,
NCCCC[C@@H](C(=O)NCc1ccccc1)N1Cc2[nH]c3ccccc3c2C[C@@H](NC(=O)CCc2ccccc2)C1=O,8.47,8.00,7.27,8.09,6.82,,
CC(C)[C@@H]1NC(=O)[C@H](CCCCN)NC(=O)[C@H](Cc2c[nH]c3ccccc23)NC(=O)[C@H](Cc2ccc(O)cc2)NC(=O)[C@H](Cc2ccccc2)NCCNC(=O)CCCN([C@@H](Cc2ccccc2)C(=O)N[C@H](C(N)=O)[C@@H](C)O)C1=O (H-[N(2-aminoethyl)Phe]YWKV[Phe(Nα-(CH2)3CO)]T-NH2; lactam 1-6),,,,,,,24
NCCCC[C@@H](C(=O)NCc1ccccc1)N1Cc2[nH]c3ccccc3c2C[C@@H](NC(=O)C(c2ccccc2)c2ccccc2)C1=O,8.06,6.62,6.61,7.85,< 6.30,,
CS(=O)(=O)N1CC2(CCN(C(=O)N[C@@H]3Cc4c([nH]c5ccccc45)CN([C@@H](CCCCN)C(=O)NCc4ccccc4)C3=O)CC2)c2ccccc21,8.10,6.49,6.08,8.68,6.50,,
NCCCC[C@@H](C(=O)NCc1ccccc1)N1Cc2[nH]c3ccccc3c2C[C@@H](NC(=O)N2CCN(S(=O)(=O)c3ccccc3)CC2)C1=O,8.46,8.38,6.43,7.23,6.59,,
NCCCC[C@@H](C(=O)NCc1cccc2ccccc12)N1Cc2[nH]c3ccccc3c2C[C@@H](NC(=O)Cc2ccccc2)C1=O,8.46,6.67,6.41,7.77,6.98,,
NCCCC[C@H](C(=O)NCc1ccccc1)N1Cc2[nH]c3ccccc3c2C[C@@H](NC(=O)Cc2ccccc2)C1=O,7.60,< 6.00,< 6.00,7.25,6.04,,
NCCCC[C@@H](C(=O)NCc1ccccc1)N1Cc2[nH]c3ccccc3c2C[C@@H](NC(=O)N2CCC3(CCc4ccccc43)CC2)C1=O,8.54,8.68,6.42,7.46,8.04,,
CC(=O)N[C@@H]1Cc2c([nH]c3ccccc23)CN([C@@H](CCCCN)C(=O)NCc2ccccc2)C1=O,8.30,6.53,6.60,8.15,< 6.00,,
COC(=O)[C@H](CCCCN)N1Cc2[nH]c3ccccc3c2C[C@@H](NC(=O)Cc2ccccc2)C1=O,7.89,6.54,6.02,8.62,6.40,,
C[C@@H](NC(=O)[C@H](CCCCN)N1Cc2[nH]c3ccccc3c2C[C@@H](NC(=O)Cc2ccccc2)C1=O)c1ccccc1,7.30,6.11,6.20,7.85,6.39,,
NCCCC[C@@H](C(=O)NCc1ccccc1)N1Cc2[nH]c3ccccc3c2C[C@@H](NC(=O)c2ccc(-c3ccccc3)cc2)C1=O,7.80,7.92,< 6.00,6.79,7.27,,

# The remaining compounds from weak to strong by pIC50 [1], led by results:
pIC50 [1],pIC50 [2],pIC50 [3],pIC50 [4],pIC50 [5],Activity [6],fold change (FC) (Homo sapiens),SMILES
8.74,6.99,7.57,8.89,6.74,,,NCCCC[C@@H](C(=O)NCc1ccccc1)N1Cc2[nH]c3ccccc3c2C[C@@H](NC(=O)c2ccccc2)C1=O
8.85,8.68,7.05,8.16,6.92,,,NCCCC[C@@H](C(=O)NCc1ccccc1)N1Cc2[nH]c3ccccc3c2C[C@@H](NC(=O)C2CCN(C(=O)c3ccccc3)CC2)C1=O
9.07,9.14,7.12,8.36,8.41,,,NCCCC[C@@H](C(=O)NCc1ccccc1)N1Cc2[nH]c3ccccc3c2C[C@@H](NC(=O)N2CCC(n3c(=O)[nH]c4ccccc43)CC2)C1=O
9.22,6.74,7.12,8.62,7.30,Active,,NCCCC[C@@H](C(=O)NCCc1ccccc1)N1Cc2[nH]c3ccccc3c2C[C@@H](NC(=O)Cc2ccccc2)C1=O
9.25,< 6.00,6.98,8.15,6.29,Active,10,CC(=O)N[C@@H]1Cc2c([nH]c3ccccc23)CN([C@@H](CCCCN)C(=O)NCCc2ccccc2)C1=O
9.40,,,,,,,C[C@H](N)COC(=O)[C@@H](CCCCN)NC(=O)Cc1c(-c2ccc3ccccc3c2)[nH]c2c1ccc1ccccc12
9.52,,,,,,200,NCc1cccc(C[C@@H]2O[C@@H](CC(=O)NCc3ccccc3F)C(=O)N(Cc3ccc(-c4ccccc4)cc3)c3ccccc32)c1
